# Where two headings read alike, the source gives them in different places.
# Columns and labels:
# [1] = system: bloodstream form T. b. brucei BS427; assay: Trypanocidal activity, Alamar Blue assay; assay type: cell-based
# [2] = Pooled human liver microsomal assay; assay type: in vitro ADME; settings: pooled human liver microsomes, 0.5 μM compound, NADPH
# In short: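 Microsomes at 0.5 mg/mL in 50 mM potassium phosphate, pH 7.4, reaction started with excess NADPH. Aliquots at 0, 3, 6, 9, 15 and 30 min quenched in acetonitrile, internal standard added, protein spun down, UPLC-MS/MS. Rate constant from exponential decay of compound/internal standard peak-area ratio. CLi scaled by incubation volume/mg protein and 52.5 mg protein/g liver. Verapamil positive control.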
# [3] = phosphate buffer pH 7.4; previously reported compound; cited from earlier work
# [4] = system: T. brucei; settings: cited from earlier work
# [5] = Chemical stability in phosphate buffer at pH 7.4; assay type: physicochemical; settings: pH 7.4, t1/2 pH 7.4, phosphate buffer pH 7.4
smiles,measurement,setting,value
Cc1cccc(OP(=O)(N[C@@H](C(=O)OC(C)(C)C)C(C)C)OC[C@H]2OC(C)(C)O[C@H]2C(=O)NO)c1C (stereo partly drawn) [15q],increase in activity,[1]; 15q relative to 15a,more than 5000 times
CCOC(=O)[C@H](NP(=O)(OC[C@H]1OC(C)(C)O[C@H]1C(=O)NO)Oc1ccccc1)C(C)C (stereo partly drawn) [15f],PHLM Cli,[2],<0.5 mL/min/g
COC(=O)[C@@H](C)NP(=O)(OC[C@H]1OC(C)(C)O[C@H]1C(=O)NO)Oc1ccc([N+](=O)[O-])cc1 (stereo partly drawn) [15a],half-life,[3],about 50 min
"CC1(C)O[C@H](COP(=O)(O)O)[C@H](C(=O)NO)O1 [compound 1, 2,3-O-Isopropylidene-4-erythrono hydroxamate]",EC50,"[4]; T. brucei cell culture, previously reported compounds",> 330000 nM
same,activity against the parasite,[4]; result in words,inactive
CCOC(=O)[C@H](NP(=O)(OC[C@H]1OC(C)(C)O[C@H]1C(=O)NO)Oc1cccc(C)c1C)C(C)C (stereo partly drawn) [15p],PHLM Cli,[2],<0.5 mL/min/g
COC(=O)[C@@H](C)NP(=O)(OC[C@H]1OC(C)(C)O[C@H]1C(=O)NO)Oc1cccc(C)c1C (stereo partly drawn) [15o],IC50,[1]; Trypanosoma brucei,270 nM
same,half-life,[5],30 h
CCOC(=O)[C@H](NP(=O)(OC[C@H]1OC(C)(C)O[C@H]1C(=O)NO)Oc1ccc(C)cc1)C(C)C (stereo partly drawn) [15l],PHLM Cli,[2],<0.5 mL/min/g

# Reference: paper PMC2923871 (Journal of Medicinal Chemistry, 2010)
